HTR2A ag – activates the mouse 5-HT2A serotonin receptor | P35363 | CHO-K1 mHTR2A beta-arrestin complementation, luminescence; percent of 30 µM serotonin response | activation, % at 7.6 µM | actives 0.66% (n = 360,000) | AID 624169;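 active = activation above a run cutoff, the mean activation of all tested compounds plus 3 SD, cut at about 14% in these data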;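 also: 0% = plate median of compound wells and 100% = 30 µM serotonin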
MC4R barr agon – agonists of human melanocortin 4 receptor (MC4R) beta-arrestin | activation, % at 8.9 µM | U2OS MC4R beta-arrestin complementation, luminescence; percent of melanotan II response, DMSO zero | actives 0.98% (n = 360,000) | AID 540308 | P32245;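 active = activation above a per-plate cutoff, the mean activation of sample wells on that plate plus 3 SD, cut at about 8% in these data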
Target sequence (P32245 whole entry, looked up): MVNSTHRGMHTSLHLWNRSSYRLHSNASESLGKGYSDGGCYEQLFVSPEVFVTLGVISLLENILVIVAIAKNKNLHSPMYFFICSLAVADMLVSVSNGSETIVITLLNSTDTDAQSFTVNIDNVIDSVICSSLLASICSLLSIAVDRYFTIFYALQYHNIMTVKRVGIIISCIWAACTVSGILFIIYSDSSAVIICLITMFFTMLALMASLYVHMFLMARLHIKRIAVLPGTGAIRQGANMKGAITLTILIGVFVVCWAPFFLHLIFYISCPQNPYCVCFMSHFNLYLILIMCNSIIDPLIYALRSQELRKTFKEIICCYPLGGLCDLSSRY
MC4R antag cAMP – human MC4R antagonism in cAMP assay | MC4R-expressing cells, MTII-stimulated cAMP, LANCE TR-FRET | actives 0.48% (n = 360,000) | inhibition, % at 6.5 µM | P32245;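 active = inhibition above its plate's cutoff, the mean of tested wells on that plate plus 3 SD, cut at about 29% in these data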;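 also: 0% = Melanotan II alone and 100% = Melanotan II plus saturating MCL0020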
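system = U2OS cells with stable human MC4R expression | also added = Melanotan II challenge after compound preincubation | dosing = one concentration, 6.5 µM nominal | incubation = compound 30 min, challenge 1 h, detection 1 h | measured by = TR-FRET with Eu-cAMP and labeled anti-cAMP, 671 nm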
AHR activator – activators of human aryl hydrocarbon receptor; AHR-responsive luciferase reporter cells, luminescence; actives 2.5% (n = 320,000); activation, % at 5 µM; P35869; AID 2796; in the data active = activation above about 47%;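 also: 0% = vehicle wells and 100% = reference agonist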
FXN GAA850 act – increases GAA850 frataxin promoter reporter activity | HEK293 lucGAA850 FXN promoter luciferase reporter, 24 h; percent of 10 µM SAHA response | activation, % at 6 µM | actives 0.56% (n = 360,000);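 active = activation above the average of all compounds screened plus 3 SD, cutoff fixed separately per campaign, cut at about 7.5% in these data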;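 also: 0% = DMSO wells and 100% = 10 µM SAHA wells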
MC4R barr ag – human MC4R beta-arrestin agonism confirmation | shares compounds with MC4R barr agon | U2OS MC4R beta-arrestin recruitment, luminescence; scaled DMSO 0%, Melanotan II 100% | activation, % at 8.9 µM | actives 31% (n = 2,400);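 active = mean activation across replicates above the hit cutoff set in the earlier primary screen, cut at about 8% in these data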
MOR DOR agonist – OPRM1-OPRD1 heterodimer agonism counter-screen; actives 5.8% (n = 2,400); shares compounds with MC4R barr agon; AID 602194; activation, % at 9.2 µM; U2OS PathHunter beta-arrestin, beta-gal luminescence; percent of deltorphin B response, DMSO zero;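 active = mean activation across replicates exceeds the hit threshold derived in the earlier primary screen, cut at about 18% in these data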;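 also: 100% = deltorphin B at 0.9 µM final and 0% = DMSO alone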
An asterisk follows results filed as active; nt = no result given. Hits are enriched below; roughly 4.7% of the tested compounds scored in any of these assays.

SMILES	HTR2A ag	MC4R barr agon	MC4R antag cAMP	AHR activator	FXN GAA850 act	MC4R barr ag	MOR DOR agonist
CC1=NN(c2ccccc2)C(=O)/C1=C\c1ccc(Br)s1	5	-1	-13	23	4	nt	nt
OCC[C@H]1C[C@@H](O)[C@H](O)[C@]2(Cc3ccccc3CCO2)O1	1	0	3	1	1	nt	nt
O=C(Nc1cnn(Cc2ccc(Cl)cc2Cl)c1)c1cc(-c2cccs2)on1	0	21*	-1	5	4	2	4
C=CCNc1nc(Nc2ccc(OC)c(OC)c2)c2sc(-c3ccccc3)cc2n1	-5	0	-2	nt	0	nt	nt
Cc1cc(NC(=O)CSc2nc(CCC3CCCC3)nc3ccccc23)no1	-4	5	12	1	2	nt	nt
COc1ccc(-c2cnc3c(NC=O)cc(-c4ccccc4)cn23)cc1OC	-3	27*	-35	nt	2	8	5
CN(CC(=O)Nc1ccccc1Cl)C(=O)COC(=O)c1cnccn1	-2	-4	1	-1	0	nt	nt
CCOc1ccc(NC(=O)OCCN2CCN(CCc3ccccc3)C(C)C2)cc1 (stereo not drawn)	-8	-1	2	nt	0	nt	nt
COc1ccc(CCC(=O)N2CCN(c3ccccc3)CC2)cc1OC	1	-3	25	1	-2	nt	nt
Cc1nc(NC(=O)/C=C/c2ccccc2)sc1C(=O)Nc1cccc(Cl)c1	4	12*	0	8	1	7	3
C/C(=N/NC(=O)C1COc2ccccc2O1)c1ccc(Br)s1 (stereo not drawn)	6	13*	2	4	0	1	6
COc1ccc(C(=O)COC(=O)c2ccc3c(c2)OCO3)c(OC)c1	6	1	-3	0	1	nt	nt
Cc1ncc(CO)n1Cc1ccc(Cl)cc1	11	3	4	nt	0	nt	nt
CCOC(=O)C1CCCN(C(=O)c2[nH]c(C(F)(F)F)nc2-c2ccccc2)C1 (stereo not drawn)	-6	nt	nt	nt	nt	nt	nt
CCOC(=O)c1c(C)[nH]c(C(=O)OCc2ccc([N+](=O)[O-])cc2)c1C	-3	17*	1	53*	2	4	4
Cc1cc(C)c(/C=N/NC(=O)c2nnn(-c3nonc3N)c2CN2CCC(C)CC2)c(C)c1	-8	17*	15	0	-3	16*	5
C/C(=N\NC(=O)c1cccc(N/N=C(\C)c2ccccc2)c1)c1ccccc1	-2	2	15	13	2	nt	nt
Cc1cccc(OCCC(=O)NNC(=O)Cn2nc(C)cc2C)c1	1	0	6	3	0	nt	nt
CCOc1ccc2oc(C(=O)NCC(c3ccco3)N(C)C)c(C)c2c1 (stereo not drawn)	-1	-1	10	nt	-1	nt	nt
CC1(C(=O)NCCCN2CCCC2=O)CCN1CCc1ccccc1 (stereo not drawn)	2	-2	0	nt	0	nt	nt
O=C(Nc1ccc(F)c(F)c1)NC1CCCCC1	0	0	2	4	1	nt	nt
O=CNc1cc(-c2ccsc2)cn2c(-c3ccccc3)cnc12	-5	32*	-5	nt	2	35*	6
COc1ccccc1C(C(=O)c1ccccc1)c1ccc(O)cc1 (stereo not drawn)	-6	nt	nt	nt	nt	nt	nt
O=C(NCCN1C(=O)S/C(=C/c2ccccc2)C1=O)C1CC(=O)N(Cc2ccccc2)C1 (stereo not drawn)	9	-3	5	0	0	nt	nt
CCc1ccc(-c2nc(NC(=O)c3ccc(OCC(=O)Nc4ccc(F)cc4)c(OC)c3)sc2C)cc1	0	11*	13	5	1	10*	5
SMILES	HTR2A ag	MC4R barr agon	MC4R antag cAMP	AHR activator	FXN GAA850 act	MC4R barr ag	MOR DOR agonist
c1ccc2c(c1)oc1c(Nc3ccc4c(c3)OCO4)ncnc12	-2	11*	-2	42	7	2	8
COc1cccc(CN(Cc2ccccc2F)S(=O)(=O)c2ccc(S(=O)(=O)NCc3ccccc3)cc2)c1	-2	22*	-1	2	5	8	9
CCCCNc1c(-c2ccc(OC)c(SC(C)CC)c2)nc2ccc(Cl)cn12 (stereo not drawn)	-2	4	15	6	0	nt	nt
COc1cc(NC(=O)c2ccc(-c3ccc(F)c(F)c3)c3ccoc23)cc(OC)c1OC	-7	14*	7	nt	-2	5	5
O=C(Nc1ccc(OCc2ccccc2)cc1)c1cccc([N+](=O)[O-])c1	2	10*	6	10	5	1	12
Cc1ccc(NC(=O)Cn2nc(-c3ccccc3)nc2-c2ccccc2)c(C)c1	6	17*	-1	14	2	2	3
CCOC(=O)c1ccc(S(=O)(=O)NC2CCC(C)CC2)cc1 (stereo not drawn)	-3	11*	1	1	1	1	7
CC(C)C[C@H]1CNC(=S)N1CC1CCCN1C[C@H](CC(C)C)N1C[C@H](CC(C)C)N(CCc2ccccc2)C1=S (stereo partly drawn)	3	-1	5	nt	-2	nt	nt
COc1ccc(Nc2nc(-c3cc4cccc(OC)c4oc3=O)cs2)cc1	7	20*	-3	3	6	5	5
O=C(Nc1cccc(NC(=O)c2cccnc2)c1)c1ccccc1	6	1	5	35	1	nt	nt
COc1ccccc1-c1cn[nH]c1-c1ccc(OCc2ccc([N+](=O)[O-])cc2)cc1O	-1	15*	9	5	-1	6	7
N#Cc1cccc(-c2csc(C(O)c3ccco3)n2)c1 (stereo not drawn)	1	0	0	nt	1	nt	nt
O=CNc1cc(-c2ccc(C(=O)NC3CC3)cc2)cn2c(-c3ccccc3)cnc12	11	6	7	nt	-5	nt	nt
O=C(CSc1ncnc2c1oc1ccccc12)Nc1cccc(Cl)c1	5	13*	10	19	1	0	5
COc1cc(/C=C(\C#N)c2nc3ccccc3s2)ccc1OCC(=O)Nc1ccccc1	3	49*	3	18	2	30*	10
Cn1c(=O)c2cc(NC(=O)CCc3cccc(Cl)c3)ccc2n1Cc1cccc(C(F)(F)F)c1	3	14*	-5	nt	0	-2	4
CCOc1ccc2oc(C(=O)OCC(=O)NCc3ccc(OC)cc3)c(C)c2c1	-2	30*	-3	2	2	1	7
O=C(NCC(c1ccco1)N1CCCC1)c1cn(-c2ccccc2)nc1-c1ccc(F)cc1 (stereo not drawn)	-4	5	24	nt	-5	nt	nt
Cc1cc(C)cc(NC(=O)Cc2ccc(-n3cccc3)cc2)c1	-5	9.7*	9	0	1	2	4
COc1cccc(NC(=O)c2ccccc2N2C(=O)C3C4C=CC(C4)C3C2=O)c1 (stereo not drawn)	2	-2	3	1	1	nt	nt

Assay outcomes deposited in PubChem BioAssay by The Scripps Research Institute Molecular Screening Center.
